# Experimental data as given in PubChem BioAssay.
# Values joined by “and” are separate entries in the source; they are usually repeats but may differ in a detail not shown here. Identical values can stand only once. A number with no mark means an inactive call.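 Rule for the calls, unless noted: active = viability at or below 10% of carrier control in both of two separate runs; inconclusive = viability at or below 10% in only one of the two runs; inactive = the rest.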
# Experiment: SK-BR-3 cell growth inhibitors, pilot screen, 24 h, human (AID 572);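 note: compound exposure lasted between 18 and 24 h rather than exactly 24 h; 100% = carrier-treated control wells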
# Conditions: SK-BR-3 viability, CellTiter-Glo luminescence, at 10 µM, active compounds read low
row,Structure (SMILES),viability
1,Cn1c(=O)[nH]c(=O)c2c1nc(N1CCNCC1)n2CCOc1ccccc1,79.5%
2,CCOC(=O)c1cc2n(n1)C(C(F)(F)C(F)(F)F)CC(C)N2 (stereo not given),92%
3,Cc1ccccc1-n1c(=O)c2ccccc2n2nnnc12,80%
4,Cc1cccc(N2C(=O)CC(N3CCN(C(=O)c4ccccc4)CC3)C2=O)c1 (stereo not given),114%
5,CC(C)Cn1c(=O)c(C2=NS(=O)(=O)c3ccccc3N2)c(O)c2ccccc21,118%
6,c1ccc(CNc2ncnc3ccccc23)cc1,86%
7,O=S1(=O)N=C(Nc2nc3c(s2)CCCC3)c2ccccc21,82%
8,CCCn1c2ccccc2c2nnc(SCC(=O)Nc3ncccn3)nc21,105%
9,COc1cc(OC)cc(C(=O)N2c3ccc(F)cc3CCC2C)c1 (stereo not given),94.5%
10,CCOC(=O)C(CCc1nnc(N)s1)C(=O)OCC,87.5%
11,CCOC(=O)N1CCN(c2c(NCCCOC(C)C)c(=O)c2=O)CC1,97.5%
12,CN(C)S(=O)(=O)Nc1ccc(Br)cc1F,108%
13,CC(=O)Nc1c(C(=O)C2CC2)oc2ccccc12,102%
14,O=C(COC(=O)c1cc(-c2ccco2)nc2ccccc12)NCc1ccc2c(c1)OCO2,97%
15,CCC(=O)c1ccc(OCCN2CCOCC2)cc1,99.5%
16,Cc1cc(=O)oc2cc(OCC(=O)OCc3nnc(-c4ccccc4)o3)ccc12,106%
17,Nn1c(SCC(=O)NC2CCCCC2)nnc1C1CC1,102%
18,CCN(C(=O)Cc1c(C(=O)O)[nH]c2ccccc12)c1cc(OC)ccc1OC,112%
19,O=C(NCc1ccco1)c1cnc2n(c1=O)CCS2,101%
20,O=C1CN(C(=O)COC(=O)c2ccccc2NC(=O)c2ccco2)c2ccccc2N1,94%

row,Structure (SMILES),viability
1,CC(=O)Nc1ccc(S(=O)(=O)n2nc(C)cc2C)cc1,105%
2,CCOC(=O)CSc1nnc(Cn2nnc(-c3ccccc3)n2)n1CC,95.5%
3,O=C(Nc1ccccc1C(=O)N1CCCCCC1)c1cccc(S(=O)(=O)N2CCOCC2)c1,95.5%
4,Cc1ccc(-c2cc(C(=O)NCc3ccc4c(c3)OCO4)no2)cc1,96%
5,CCOC(=O)c1cc(C)sc1N1C(=O)C2C3C=CC(C3)C2C1=O (stereo not given),132%
6,Cc1ccc(-c2nc(CS(=O)CC(=O)NCCN(CC(C)C)CC(C)C)c(C)o2)cc1 (stereo not given),81%
7,CCN(CC)S(=O)(=O)N1CCC(C(=O)NC2CCCc3ccccc32)CC1 (stereo not given),78%
8,COc1ccc(OC)c(Nc2cc(-c3ccccc3)nc(N)n2)c1,72%
9,O=c1ccc(S(=O)(=O)N2CCC(Cc3ccccc3)CC2)c[nH]1,86%
10,CN(C)S(=O)(=O)c1ccc(Oc2ccc(S(=O)(=O)N(C)C)cc2)cc1,80.5%
11,COc1ccc2c(c1OC)C(=O)OC2C1c2c(cc3c(c2OC)OCO3)CCN1C (stereo not given),89% and 83%
12,c1ccc(-c2cn3c4c(sc3n2)CCCC4)cc1,89%
13,Oc1ccc2[nH]cnc2c1CN1CCCCC1,113%
14,CCCCOc1cc(=O)[nH]c(=O)[nH]1,108%
15,COc1cc(-c2nn3c(-c4cccnc4)nnc3s2)cc(OC)c1OC,101%
16,CCS(=O)(=O)Nc1ccc(C(=O)CC2(O)C(=O)Nc3ccccc32)cc1 (stereo not given),105%
17,Cn1c(=O)c2[nH]c(NCC3CCCO3)nc2n(-c2ccccc2)c1=O (stereo not given),94.5%
18,Cc1cccc(OCCCC(=O)O)c1,101%
19,Cc1cccc2cc(CN(CC3CCCO3)C(=O)c3cnccn3)c(=O)[nH]c12 (stereo not given),116%
20,COCCCNC(=O)C(Cc1ccccc1)NS(=O)(=O)c1ccc2c(c1)c(=O)n(C)c(=O)n2C (stereo not given),101%

# Experiment: HUVEC growth inhibition – cell-based, human, primary screen (AID 575;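 active = viability at or below 30% in both replicate assays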;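 note: 100% = median of untreated cell wells with 0.1% DMSO on each plate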)
# Conditions: HUVEC proliferation, CellTiter-Glo luminescence, 72 h; at 10 µM; active compounds read low
# How it was run: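 System – primary HUVEC, no more than 12 passages · Medium – Low-serum (2% FBS) EBM, supplemented · Times – 72 h exposure, 37 °C, 5% CO2, 30 min RT equilibration · Measured by – luminescent ATP assay · Read-out – % viability relative to median vehicle-well signal on each plate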
row,Structure (SMILES),viability
1,Cn1c(=O)[nH]c(=O)c2c1nc(N1CCNCC1)n2CCOc1ccccc1,81.1%
2,CCOC(=O)c1cc2n(n1)C(C(F)(F)C(F)(F)F)CC(C)N2 (stereo not given),105%
3,Cc1ccccc1-n1c(=O)c2ccccc2n2nnnc12,101%
4,Cc1cccc(N2C(=O)CC(N3CCN(C(=O)c4ccccc4)CC3)C2=O)c1 (stereo not given),90.8%
5,CC(C)Cn1c(=O)c(C2=NS(=O)(=O)c3ccccc3N2)c(O)c2ccccc21,97%
6,c1ccc(CNc2ncnc3ccccc23)cc1,58.2%
7,O=S1(=O)N=C(Nc2nc3c(s2)CCCC3)c2ccccc21,85.4%
8,CCCn1c2ccccc2c2nnc(SCC(=O)Nc3ncccn3)nc21,93.4%
9,COc1cc(OC)cc(C(=O)N2c3ccc(F)cc3CCC2C)c1 (stereo not given),112%
10,CCOC(=O)C(CCc1nnc(N)s1)C(=O)OCC,110%
11,CCOC(=O)N1CCN(c2c(NCCCOC(C)C)c(=O)c2=O)CC1,86.8%
12,CN(C)S(=O)(=O)Nc1ccc(Br)cc1F,86.9%
13,CC(=O)Nc1c(C(=O)C2CC2)oc2ccccc12,96.9%
14,O=C(COC(=O)c1cc(-c2ccco2)nc2ccccc12)NCc1ccc2c(c1)OCO2,72.2%
15,CCC(=O)c1ccc(OCCN2CCOCC2)cc1,111%
16,Cc1cc(=O)oc2cc(OCC(=O)OCc3nnc(-c4ccccc4)o3)ccc12,84.1%
17,Nn1c(SCC(=O)NC2CCCCC2)nnc1C1CC1,98.4%
18,CCN(C(=O)Cc1c(C(=O)O)[nH]c2ccccc12)c1cc(OC)ccc1OC,94.1%
19,O=C(NCc1ccco1)c1cnc2n(c1=O)CCS2,91.3%
20,O=C1CN(C(=O)COC(=O)c2ccccc2NC(=O)c2ccco2)c2ccccc2N1,97.3%

row,Structure (SMILES),viability
1,CC(=O)Nc1ccc(S(=O)(=O)n2nc(C)cc2C)cc1,111%
2,CCOC(=O)CSc1nnc(Cn2nnc(-c3ccccc3)n2)n1CC,107%
3,O=C(Nc1ccccc1C(=O)N1CCCCCC1)c1cccc(S(=O)(=O)N2CCOCC2)c1,94.1%
4,Cc1ccc(-c2cc(C(=O)NCc3ccc4c(c3)OCO4)no2)cc1,84.9%
5,CCOC(=O)c1cc(C)sc1N1C(=O)C2C3C=CC(C3)C2C1=O (stereo not given),109%
6,Cc1ccc(-c2nc(CS(=O)CC(=O)NCCN(CC(C)C)CC(C)C)c(C)o2)cc1 (stereo not given),86.4%
7,CCN(CC)S(=O)(=O)N1CCC(C(=O)NC2CCCc3ccccc32)CC1 (stereo not given),108%
8,COc1ccc(OC)c(Nc2cc(-c3ccccc3)nc(N)n2)c1,34.2%
9,O=c1ccc(S(=O)(=O)N2CCC(Cc3ccccc3)CC2)c[nH]1,111%
10,CN(C)S(=O)(=O)c1ccc(Oc2ccc(S(=O)(=O)N(C)C)cc2)cc1,54.4%
11,COc1ccc2c(c1OC)C(=O)OC2C1c2c(cc3c(c2OC)OCO3)CCN1C (stereo not given),70.2% and 90.3%
12,c1ccc(-c2cn3c4c(sc3n2)CCCC4)cc1,46%
13,Oc1ccc2[nH]cnc2c1CN1CCCCC1,107%
14,CCCCOc1cc(=O)[nH]c(=O)[nH]1,95.2%
15,COc1cc(-c2nn3c(-c4cccnc4)nnc3s2)cc(OC)c1OC,90.3%
16,CCS(=O)(=O)Nc1ccc(C(=O)CC2(O)C(=O)Nc3ccccc32)cc1 (stereo not given),90.3%
17,Cn1c(=O)c2[nH]c(NCC3CCCO3)nc2n(-c2ccccc2)c1=O (stereo not given),116%
18,Cc1cccc(OCCCC(=O)O)c1,93.5%
19,Cc1cccc2cc(CN(CC3CCCO3)C(=O)c3cnccn3)c(=O)[nH]c12 (stereo not given),96.9%
20,COCCCNC(=O)C(Cc1ccccc1)NS(=O)(=O)c1ccc2c(c1)c(=O)n(C)c(=O)n2C (stereo not given),96.8%
